Here are results for twelve molecules from ChEMBL document CHEMBL1135804, “Beta-strand mimicking macrocyclic amino acids: templates for protease inhibitors with antiviral activity” (J Med Chem, 2002).

The subject of one data set is MT2. As to the kind of experiment: Concentration required to produce 50% reduction in virion associated RT activity in HIV-1 infected MT2 cells. The following applies: Homo sapiens. In kind it is functional, cell-based. The gist of the method:
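MT2 cells (5 × 10⁴ per 0.25 mL RF10, RPMI-1640-based) given compound (diluted from 20 mM stock in 60% ethanol), then immediately HIV-1 strain #237288 at 200 TCID₅₀; 37 °C, 5% CO₂, 6–7 days; duplicates. Supernatant virus PEG-precipitated, virion-associated RT activity counted by scintillation; % inhibition versus virus-only controls; IC50 = 50% RT reduction.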

Data set [1] can be described thus: The Water-octanol distribution coefficient at pH6.5. The following applies: pH 6.5, read-out: Log D6.5. In kind it is physicochemical. The essentials: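 Value computed by a cited calculation method at pH 6.5, not measured experimentally.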
Data set [2] concerns the target Human immunodeficiency virus type 1 protease (Human immunodeficiency virus 1, UniProt Q72874). In words: Inhibitory activity against HIV-1 protease.

What is called IC50 is the midpoint of a concentration-inhibition curve. What is called Ki is the dissociation constant of the complex between target and ligand, obtained from inhibition or displacement. High values mean weaker binding, low ones tighter binding.

`CC(C)CN(C[C@@H](O)[C@H](Cc1ccccc1)NC(=O)O[C@H]1CCOC1)S(=O)(=O)c1ccc(N)cc1` returned a half-maximal inhibitory concentration (IC50) in the data set with MT2 of 30 nM.
The molecule `CCCCC(=O)N[C@H]1CCCCOc2ccc(cc2)C[C@@H]([C@H](O)CN(CCC(C)C)S(=O)(=O)c2ccc(NC(C)=O)cc2)NC(=O)[C@H](CCCC)NC1=O` gave a concentration for half-maximal inhibition (IC50) with MT2 of 580 nM. Moreover, the logD in data set [1] is 4.6.
The molecule `CCCC[C@@H]1NC(=O)[C@@H](NC(=O)[C@@H](N)CO)CCCCOc2ccc(cc2)C[C@@H]([C@H](O)CN(CCC(C)C)S(=O)(=O)c2ccc(N)cc2)NC1=O` showed a Ki in data set [2] of 3 nM. Besides, the IC50 in the data set with MT2 was over 10000 nM. In addition, the logD in data set [1] came out at 0.6.
For `CC(C)CCN(C[C@@H](O)[C@@H]1Cc2ccc(cc2)OCCCC[C@H](N)C(=O)N[C@@H](C(C)C)C(=O)N1)S(=O)(=O)c1ccc(N)cc1` the same measures were 0.9 nM, over 10000 nM and 1.
`CCCC[C@@H]1NC(=O)[C@@H](NC(=O)OC(C)(C)C)CCCCOc2ccc(cc2)C[C@@H]([C@H](O)CN(CCC(C)C)S(=O)(=O)c2ccc(NC(C)=O)cc2)NC1=O`: the affinity in data set [2] corresponds to a Ki of 7.5 nM. In addition, in the data set with MT2, the IC50 turned out to be 390 nM. Besides, in data set [1], the logD was found to be 4.8.
Take `CC(=O)N[C@@H](CO)C(=O)N[C@H]1CCCCOc2ccc(cc2)C[C@@H]([C@H](O)CN(CCC(C)C)S(=O)(=O)c2ccc(N)cc2)NC(=O)[C@H](C(C)C)NC1=O`: affinity in data set [2] was put at a Ki of 0.34 nM. Besides, the IC50 with MT2 was over 10000 nM. Further, the logD in data set [1] came out at 0.4.
In the case of `CCCOC[C@@H]1NC(=O)[C@@H](NC(=O)OC(C)(C)C)CCCCOc2ccc(cc2)C[C@@H]([C@H](O)CN(CCC(C)C)S(=O)(=O)c2ccc(NC(C)=O)cc2)NC1=O`, in data set [2], the Ki turned out to be 45 nM. In the data set with MT2, this molecule displayed an IC50 of 825 nM. For the same molecule, in data set [1], the logD was 3.6.
For `CCCC[C@@H]1NC(=O)[C@@H](NC(=O)[C@H](CO)NC(=O)OC(C)(C)C)CCCCOc2ccc(cc2)C[C@@H]([C@H](O)CN(CCC(C)C)S(=O)(=O)c2ccc(NC(C)=O)cc2)NC1=O` the same measures were 12 nM, 2550 nM and 3.
`CCCC[C@@H]1NC(=O)[C@@H](NC(C)=O)CCCCOc2ccc(cc2)C[C@@H]([C@H](O)CN(CCC(C)C)S(=O)(=O)c2ccc(N)cc2)NC1=O` registered a Ki in data set [2] of 2.8 nM. In addition, the IC50 in the data set with MT2 was found to be 910 nM. Besides, in data set [1], the logD was 3.
In data set [2], `CCCOC[C@@H]1NC(=O)[C@@H](N)CCCCOc2ccc(cc2)C[C@@H]([C@H](O)CN(CCC(C)C)S(=O)(=O)c2ccc(N)cc2)NC1=O` displayed a Ki of 45 nM. In the data set with MT2, this molecule registered a half-maximal inhibitory concentration (IC50) of over 10000 nM. For the same molecule, in data set [1], the logD was found to be 0.5.
On to `CC(=O)Nc1ccc(S(=O)(=O)N(CCC(C)C)C[C@@H](O)[C@@H]2Cc3ccc(cc3)OCCCC[C@H](NC(=O)OC(C)(C)C)C(=O)N[C@@H](C(C)C)C(=O)N2)cc1`, for which the Ki in data set [2] turned out to be 2 nM. This molecule had an IC50 in the data set on MT2 of 177 nM. In data set [1], the logD was 4.1.
`CCCC[C@@H]1NC(=O)[C@@H](N)CCCCOc2ccc(cc2)C[C@@H]([C@H](O)CN(CCC(C)C)S(=O)(=O)c2ccc(N)cc2)NC1=O`: the Ki in data set [2] was 0.31 nM. Also, the 50% inhibitory concentration (IC50) in the data set on MT2 is 6850 nM. In data set [1], the logD was 1.7.
